Data on eleven compounds can be found in ChEMBL document CHEMBL5104098, “Exploring the structure-activity relationship of benzylidene-2,3-dihydro-1H-inden-1-one compared to benzofuran-3(2H)-one derivatives as inhibitors of tau amyloid fibers” (Eur J Med Chem, 2022).

Calls of active or inactive are those of the source. No cut-off for these calls is given here.

The nature of assay [1]: Displacement of ThT from AcPHF6 in pH 7.4 phosphate buffer at 1:1 compound:ThT ratio. Summed up: (§1)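 Preformed AcPHF6 fibers (1 mM peptide left 24 h in deionised water) added to give 100 μM fibers with 10 μM ThT in 50 mM phosphate buffer pH 7.4, ≤0.5% DMSO; compound 10 μM (1:1 with ThT). Emission spectra recorded shortly after fiber addition, excitation 440 nm; % decrease calculated from emission intensity at 480 nm.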

A short description of assay [2]: Displacement of ThT from AcPHF6 in pH 7.4 phosphate buffer assessed as reduction in fluorescence intensity relative to control. Particulars: dose 10.0 µM. Summed up: as §1
A short description of assay [3]: Inhibition of synthetic AcPHF6 peptide aggregation in pH 7.4 phosphate buffer assessed as reduction in fluorescence intensity at 10 uM and measured every minute over 2 hrs by ThT fluorescence assay relative to control. Summed up:
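Fluorescence read every minute for 2 h, ex 440/em 480 nm. Intrinsic compound fluorescence corrected with peptide-free blank wells. Hexaplicate; % inhibition versus peptide-only control.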

Assay [4] can be described thus: Inhibition of synthetic AcPHF6 peptide aggregation in pH 7.4 phosphate buffer assessed as reduction in beta sheet formation at 100 uM incubated for 2 hrs by circular dichroism spectroscopy. The method in brief: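 CD samples: 100 μM AcPHF6 in 50 mM phosphate buffer, compound with <0.2% DMSO, 1 mm quartz cell. Spectra taken after 2 h at room temperature, 260–190 nm, 1 nm resolution, 1 s per point, 10 nm bandwidth. Compound level is printed as 10 μM in methods and 100 μM in legend.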

Assay [5] in a line: Inhibition of synthetic AcPHF6 peptide aggregation in pH 7.4 phosphate buffer assessed as reduction in beta sheet fibrillation at 100 uM incubated for 24 hrs by atomic force microscopy analysis. Summed up:
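AFM imaging of samples taken from the CD preparations after 24 h fibrillation at room temperature; 100 μM AcPHF6 alone or with compound at 100 μM.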

By inhibition is commonly meant the share of the control response that was lost under treatment. Take `O=C1/C(=C/c2ccc(O)c(O)c2)Cc2cc(O)cc(O)c21`: in assay [1], the inhibition entry was “Active”. For the same compound, the inhibition was 65% in assay [2] and 78% in assay [3].
For `O=C1/C(=C/c2ccc(O)cc2O)Cc2cc(O)cc(O)c21` the same measures were “Active”, 76% and 72%.
On to `O=C1/C(=C/c2cc(O)c(O)c(O)c2)Oc2c(O)cccc21`, for which the inhibition result in assay [1] was “Active”. The inhibition was determined as 88% in assay [2] and 91% in assay [3].
For the compound `O=C1/C(=C/c2cc(O)c(O)c(O)c2)Cc2c(O)cccc21`, the inhibition result in assay [4] and in assay [1] was “Active” each time. For the same compound, the inhibition was determined as 78% in assay [2] and 83% in assay [3].
`O=C1/C(=C/c2cc(O)c(O)c(O)c2)Oc2ccccc21`: the inhibition result in assay [1] was “Active”. Moreover, the inhibition in assay [2] amounted to 70%; in assay [3], 68%.
For `O=C1/C(=C/c2ccc(O)c(O)c2)Oc2cc(O)cc(O)c21` the same measures were “Active”, 85% and 93%.
For `COc1cccc(/C=C2\Oc3c(OC)cccc3C2=O)c1` the same measures were “Active”, 45% and 69%.
As for `O=C1/C(=C/c2cc(O)c(O)c(O)c2)Cc2ccccc21`, the inhibition result in assay [4], in assay [1] and in assay [5] was “Active” throughout. Also, the inhibition in assay [2] is 42%; in assay [3], 71%.
With `O=C1/C(=C/c2cc(O)c(O)c(O)c2)Cc2cc(O)cc(O)c21`, the inhibition result in assay [4] and in assay [1] was “Active” in each case. For the same compound, the inhibition in assay [2] stood at 90%; in assay [3], 87%.
On to `O=C1/C(=C/c2ccc(O)cc2O)Oc2cc(O)cc(O)c21`, for which the inhibition entry in assay [1] was “Active”. For the same compound, the inhibition in assay [2] is 89%; in assay [3] it was 94%.
The corresponding values for `O=C1/C(=C/c2cc(O)c(O)c(O)c2)Oc2cc(O)cc(O)c21` are “Active”, 94% and 99%.
